Experimental data as given in PMC12669303 (Clinical Drug Investigation, 2025).
Where two headings read alike, the source gives them in different places. Marks after values point to notes of the source that are not given here.

Key:
[1] = Safety and tolerability: treatment-emergent adverse events; assay type: in vivo, human (healthy Chinese adults)
Outline: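 Oral tablets were given fasted to three cohorts: 1 mg single (n=8), 4 mg single then 7-day once-daily (n=10), and 10 mg single (n=8). Safety covered TEAEs, hematology, blood chemistry, urinalysis, vital signs, weight, 12-lead ECG and physical examination. AEs were coded with MedDRA v25.0. The safety set was subjects with ≥ 1 dose and ≥ 1 postdose assessment, reported as n (%).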

[2] = Single oral dose pharmacokinetics of dotinurad in plasma, phase 1 study; assay type: in vivo, human (healthy Chinese adults); conditions: for Vd/F / half-life / AUC(0-inf) / Cmax / Tmax: human, plasma
Outline: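 Healthy nonsmoking Chinese adults (18–45 y, weight ≥ 50 kg) took a single oral tablet dose (1 mg n=8, 4 mg n=10, 10 mg n=8) on Day 1 after a 10-h fast. Plasma was sampled 0–48 h, separated at 2000 g for 10 min at 4 °C, and stored at −80 °C. Samples had solid-phase pretreatment, then LC-MS/MS (LOQ 1 ng/mL). Noncompartmental parameters are mean ± SD, tmax median (min–max).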

[3] = Multiple once-daily oral dose pharmacokinetics of dotinurad in plasma; assay type: in vivo, human (healthy Chinese adults)
Outline: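 In the 4-mg cohort (n=10, screening serum urate ≥ 5.5 mg/dL), a single Day 1 dose was followed by a 3-day washout. The test compound was then given orally once daily on Days 4–10, each morning after a 10-h fast. Plasma sampled 0–72 h after the Day 10 dose was assayed by LC-MS/MS (LOQ 1 ng/mL). Parameters are noncompartmental, with accumulation relative to Day 1. Mean ± SD; tss,max median (min–max).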

[4] = tested on: serum urate; conditions: Chinese patients with gout, cited from earlier work
[5] = Cohort A, 1 mg single dose, N = 8
[6] = Cohort A, 1 mg single dose, N = 8, determined as drug-related TEAE
[7] = Cohort B, 4 mg single and multiple doses, N = 10
[8] = Cohort C, 10 mg single dose, N = 8
[9] = 4 mg once daily for 7 days, Day 10, N = 10, mean ± SD
[10] = 4 mg once daily for 7 days, Day 10 vs Day 1, N = 10, mean ± SD

For O=C(c1cc(Cl)c(O)c(Cl)c1)N1CS(=O)(=O)c2ccccc21 [Dotinurad], the “dose dependence of TEAEs” value ([1]; 1, 4 and 10 mg cohorts) was “No dose-dependent TEAEs were observed”, the “Number of subjects with at least one TEAE, any severity” value (“Number of subjects … any severity” below) [1, 5] was 2 (25.0) n (%) and the “Number of subjects with at least one TEAE, mild” value (from here on “Number of subjects … mild”) [1, 5] was 2 (25.0) n (%). The “Number of subjects with at least one TEAE, moderate” value (shortened to “Number of subjects … moderate”) [1, 5] was 0 n (%), the “Number of subjects with at least one TEAE, severe” value (“Number of subjects … severe” below) [1, 5] was 0 n (%) and the “TEAE: Blood bilirubin increased (mild)” value [1, 5] was 0 n (%). The “TEAE: Body temperature increased (mild)” value [1, 5] was 0 n (%), the “TEAE: Alanine aminotransferase increased (mild)” value [1, 6] was 1 (12.5)^a n (%) and the “TEAE: Blood triglycerides increased (mild)” value [1, 6] was 1 (12.5)^a n (%). For the same compound, the “Number of subjects … any severity” value [1, 7] was 2 (20.0) n (%), the “Number of subjects … mild” value [1, 7] was 2 (20.0) n (%) and the “Number of subjects … moderate” value [1, 7] was 0 n (%). The “Number of subjects … severe” value [1, 7] was 0 n (%), the “TEAE: Alanine aminotransferase increased (mild)” value [1, 7] was 0 n (%) and the “TEAE: Blood bilirubin increased (mild)” value [1, 7] was 1 (10.0) n (%). The “TEAE: Blood triglycerides increased (mild)” value [1, 7] was 0 n (%), the “TEAE: Body temperature increased (mild)” value [1, 7] was 1 (10.0) n (%) and the “Number of subjects … any severity” value [1, 8] was 0 n (%). The “Number of subjects … mild” value [1, 8] was 0 n (%), the “Number of subjects … moderate” value [1, 8] was 0 n (%) and the “Number of subjects … severe” value [1, 8] was 0 n (%). The “TEAE: Alanine aminotransferase increased (mild)” value [1, 8] was 0 n (%), the “TEAE: Blood bilirubin increased (mild)” value [1, 8] was 0 n (%) and the “TEAE: Blood triglycerides increased (mild)” value [1, 8] was 0 n (%). For the same compound, the “TEAE: Body temperature increased (mild)” value [1, 8] was 0 n (%), the “Number of subjects … any severity” value ([1]; Total, all cohorts, N = 26) was 4 (15.4) n (%) and the “Number of subjects … mild” value ([1]; Total, all cohorts, N = 26) was 4 (15.4) n (%). The “Number of subjects … moderate” value ([1]; Total, all cohorts, N = 26) was 0 n (%), the “Number of subjects … severe” value ([1]; Total, all cohorts, N = 26) was 0 n (%) and the “TEAE: Alanine aminotransferase increased (mild)” value ([1]; Total, all cohorts, N = 26) was 1 (3.8) n (%). The “TEAE: Blood bilirubin increased (mild)” value ([1]; Total, all cohorts, N = 26) was 1 (3.8) n (%), the “TEAE: Blood triglycerides increased (mild)” value ([1]; Total, all cohorts, N = 26) was 1 (3.8) n (%) and the “TEAE: Body temperature increased (mild)” value ([1]; Total, all cohorts, N = 26) was 1 (3.8) n (%). The “severity and outcome of TEAEs” value ([1]; all cohorts) was “All the TEAEs were mild and resolved without any treatment”, the “fatal TEAE, serious TEAE, or TEAE leading to discontinuation of study drug” value ([1]; all cohorts, 1–10 mg) was “No fatal TEAE, serious TEAE, or TEAE leading to discontinuation of study drug was reported” and the “subjects who experienced at least 1 TEAE” value ([1]; all cohorts, 4 of 26 subjects) was 15.4%. The “subjects who experienced at least 1 TEAE” value ([1]; single and multiple doses of 4 mg (Cohort B), 2/10 subjects) was 20.0%, the “subjects who experienced at least 1 TEAE” value ([1]; single dose 1 mg (Cohort A), 2/8 subjects) was 25.0% and the “time at which mean plasma concentration reached maximum” value ([2]; across single oral doses of 1, 4 and 10 mg) was 3.00 to 3.50 h. The CL/F ([2]; across the single-dose range of 1–10 mg) was 0.757 to 0.834 L/h, the Vd/F ([2]; oral) was 11.1 to 11.7 L and the half-life ([2]; oral) was ~10 h. The AUC(0-inf) ([2]; po, 1 mg) was 1360 ± 288 ng·h/mL, the Cmax ([2]; po, 1 mg) was 104 ± 18.5 ng/mL and the Tmax ([2]; po, 1 mg) was 3.5 h. The Vd/F ([2]; po, 1 mg) was 11.1 ± 2.06 L, the half-life ([2]; po, 1 mg) was 10.1 ± 1.26 h and the AUC(0-inf) ([2]; po, 4 mg) was 4890 ± 683 ng·h/mL. For the same compound, the Cmax ([2]; po, 4 mg) was 365 ± 35.2 ng/mL, the Tmax ([2]; po, 4 mg) was 3 h and the Vd/F ([2]; po, 4 mg) was 11.7 ± 1.12 L. The AUC(0-inf) ([2]; po, 10 mg) was 13600 ± 2480 ng·h/mL, the Cmax ([2]; po, 10 mg) was 964 ± 101 ng/mL and the Tmax ([2]; po, 10 mg) was 3 h. It also gave a Vd/F ([2]; po, 10 mg) of 11.6 ± 1.1 L, a half-life ([2]; po, 10 mg) of 10.9 ± 1.53 h and a CL/F ([2]; single oral dose 1 mg, fasted, Cohort A, N = 8, mean ± SD) of 0.764 ± 0.147 L/h. The CL/F ([2]; single oral dose 4 mg, fasted, Cohort B Day 1, N = 10, mean ± SD) was 0.834 ± 0.130 L/h, the CL/F ([2]; single oral dose 10 mg, fasted, Cohort C, N = 8, mean ± SD) was 0.757 ± 0.134 L/h and the “mean plasma concentration relative to the corresponding maximum concentration” value ([2]; within 48 h after single oral doses of 1 to 10 mg) was “below 10%”. The CLss/F [3, 9] was 0.923 ± 0.183 L/h, the “Css,av” value [3, 9] was 186 ± 31.8 ng/mL and the “Css,max” value [3, 9] was 397 ± 69.4 ng/mL. The “Css,min” value [3, 9] was 65.4 ± 22.1 ng/mL, the “tss,max” value ([3]; 4 mg once daily for 7 days, Day 10, N = 10, median (min–max)) was 3.00 (2.00–6.00) h and the “Rac(AUC0–24h) accumulation ratio” value [3, 10] was 1.13 ± 0.121. For the same compound, the “Rac(Cmax) accumulation ratio” value [3, 10] was 1.09 ± 0.185, the AUC ([3]; human, plasma, oral, 4 mg) was 4470 ± 762 ng·h/mL and the Vd/F ([3]; human, plasma, oral, 4 mg) was 13.2 ± 1.64 L. For the same compound, the half-life ([3]; human, plasma, oral, 4 mg) was 10.1 ± 1.72 h, the “mean plasma concentration relative to the corresponding maximum concentration” value ([3]; within 72 h after Day 10 dose, 4 mg once daily for 7 days) was “below 1%” and the “reduction of serum urate” value ([4]; 2 mg, Week 12) was 37.9%. For the same compound, the “reduction of serum urate” value ([4]; 4 mg, Week 24) was 45.9%.
